Measurements of several laboratories.
Protocols differ between the studies behind these lines.
Transmembrane protease serine 6: Transmembrane protease serine 6 (Homo sapiens, UniProt Q8IU80)
Palmitoyl-protein thioesterase 1: Palmitoyl-protein thioesterase 1 (Homo sapiens, UniProt P50897)

Compound | target | assay | conditions | quantity | result
Cc1cc([C@@H](C)Nc2ccccc2C(=O)O)c2nc(N3CCC(F)(F)CC3)c(C#N)c(=O)n2c1 | SRSF protein kinase 3 (SRPK3, Homo sapiens, UniProt Q9UPE1) | binding, competition with immobilised ligand | 10 µM | remaining binding | 96%
C=CC(=O)N1CCC(COCC(=O)N2CCN(c3nc(-c4cnc(N)nc4C(F)F)nc(N4CCOC[C@@H]4C)n3)CC2)CC1 | Ribosomal protein S6 kinase alpha-2, C-terminal kinase domain (RPS6KA2, Homo sapiens, UniProt Q15349) | binding, competition with immobilised ligand | 1 µM | remaining binding | 90%
CC[C@H](NC(=O)[C@H](Cc1cscn1)NC(=O)CCc1ccccc1)C(=O)N[C@@H](CCCNC(=N)N)C(=O)c1nc2ccccc2s1 | Transmembrane protease serine 6 | enzyme activity, inhibitor | 0.1 µM | remaining activity | 20 to 50%
C=C[C@H]1C[N@@]2CC[C@H]1C[C@H]2[C@H](O)c1ccnc2ccc(OC)cc12 | Palmitoyl-protein thioesterase 1 | enzyme activity, inhibitor | 125 µM | inhibition | 18.6%
N=C(N)NCCC[C@H](NC(=O)C1(NC(=O)[C@H](Cc2cscn2)NC(=O)CCc2ccccc2)CC1)C(=O)c1nc2ccccc2s1 | Transmembrane protease serine 6 | enzyme activity, inhibitor | 0.1 µM | remaining activity | 60%
CC(C)C[C@@H](C(=O)N[C@H](C(=O)OC1CCCC1)c1ccccc1)[C@H](O)C(=O)NO | Palmitoyl-protein thioesterase 1 | enzyme activity, inhibitor | 625 µM | inhibition | 8.02%
COc1cc(-c2cncc3c2CN(C)Cc2cc(N4CCNCC4)ccc2-3)cc(OC)c1OC | Muscle, skeletal receptor tyrosine-protein kinase (MUSK, Homo sapiens, UniProt O15146) | enzyme activity, inhibitor | 1 µM | remaining activity | 113%
CC[C@@H](C)[C@H](NC(=O)[C@H](Cc1cscn1)NC(=O)CCc1ccccc1)C(=O)N[C@@H](CCCNC(=N)N)C(=O)c1nc2ccccc2s1 | Transmembrane protease serine 6 | enzyme activity, inhibitor | 0.1 µM | remaining activity | 1%
CNc1ncc2c(/C=C/C(=O)N3CCC(OC)CC3)nn(Cc3cccc(C(F)(F)F)c3)c2n1 | Epidermal growth factor receptor (EGFR, Homo sapiens, UniProt P00533) | enzyme activity, inhibitor, radiometric | 1 µM | remaining activity | 108%
